Measured values: ChEMBL document CHEMBL1649302, “New small-molecule inhibitor class targeting human immunodeficiency virus type 1 virion maturation” (Antimicrob Agents Chemother, 2009)

Columns and labels:
[1] = tested on: Human immunodeficiency virus 1; assay: Selectivity ratio of EC50 for HIV1 harboring spacer peptide A1V mutant protein infected in human HeLa cells to EC50 for wild type HIV1 infected in human HeLa cells; type: functional
In short: (§1)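 MT-2 cells were infected for 2 h with wild-type NL4-3 or recombinant NL4-3 carrying CA I201V or SP1 A1V. They were then cocultured with HeLa CD4 LTR/beta-Gal indicator cells in serially diluted compound. Beta-gal reporter was read after 4 days. EC50s are means ± SD of 3–6 experiments. Fold change is mutant EC50 divided by wild-type EC50.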

[2] = tested on: Human immunodeficiency virus 1; assay: Antiviral activity against HIV1 harboring capsid I201V mutant protein infected in human HeLa cells assessed as decrease in viral infection after 72 hrs by beta-galactosidase reporter gene assay; type: functional, organism-based; details: Human immunodeficiency virus 1, HeLa
[3] = tested on: Human immunodeficiency virus 1; assay: Selectivity ratio of EC50 for HIV1 harboring capsid I201V mutant protein infected in human HeLa cells to EC50 for wild type HIV1 infected in human HeLa cells; type: functional; in short: as §1
[4] = tested on: Human immunodeficiency virus 1; assay: Antiviral activity against HIV1 NL4-3 infected in human HeLa cells assessed as decrease in single-cycle viral infection after 72 hrs by beta-galactosidase reporter gene assay; type: functional, organism-based; details: Human immunodeficiency virus 1, NL4-3, HeLa
In short: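 HeLa CD4 LTR/beta-Gal cells (1 × 10⁴/well, DMEM + 10% FBS) were pre-dosed with half-log compound dilutions. They were infected at MOI 0.03 with single-cycle NL4-3 reporter virus made by cotransfecting HEK 293 cells with pNL4-3deltaEnv and an NL4-3 envelope vector. EC50 is from beta-gal reporter activity relative to infected untreated cells, across three experiments.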

[5] = tested on: Human immunodeficiency virus 1; assay: Antiviral activity against HIV1 NL4-3 infected in HEK293 cells assessed as decrease in virus production at 2 times EC90 after 72 hrs by beta-galactosidase reporter gene assay; type: functional
[6] = tested on: Human immunodeficiency virus 1; assay: Antiviral activity against wild type HIV1 infected in human HeLa cells assessed as decrease in viral infection after 72 hrs by beta-galactosidase reporter gene assay; type: functional, organism-based; details: Human immunodeficiency virus 1, HeLa
In short: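 HeLa CD4 LTR/β-Gal cells (1 × 10⁴/well, DMEM + 10% FBS) were pretreated with half-log compound dilutions. They were then infected at MOI 0.03 with single-cycle NL4-3 ΔEnv reporter virus pseudotyped with envelope from HEK 293 cotransfection. EC50 was the concentration halving β-galactosidase activity versus infected untreated cells. Values are mean ± SD or representative of three experiments.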

[7] = tested on: Human immunodeficiency virus 1; assay: Antiviral activity against HIV1 harboring spacer peptide A1V mutant protein infected in human HeLa cells assessed as decrease in viral infection after […] by beta-galactosidase reporter gene assay; type: functional, organism-based; details: Human immunodeficiency virus 1, HeLa; in short: as §1

| Structure (SMILES) | Ratio EC50 [1] | EC50 [2] | Ratio EC50 [3] | EC50 [4] | inhibition (INH) [5] | EC50 [6] | EC50 [7] |
| --- | --- | --- | --- | --- | --- | --- | --- |
| Cc1c(O)cccc1C(=O)N[C@@H](CSc1ccccc1)[C@H](O)CN1C[C@H]2CCCC[C@H]2C[C@H]1C(=O)NC(C)(C)C [NELFINAVIR] | 2 | 13 nM | 1 | > 1000 nM | 76% | 16 nM | 38 nM |
| O=C1Nc2ccc(Cl)cc2[C@@](C#CC2CC2)(C(F)(F)F)O1 [EFAVIRENZ] | – | 0.6 nM | – | – | 24% | – | 1 nM |
| C=C(C)[C@@H]1CC[C@]2(C(=O)O)CC[C@]3(C)[C@H](CC[C@@H]4[C@@]5(C)CC[C@H](OC(=O)CC(C)(C)C(=O)O)C(C)(C)[C@@H]5CC[C@]43C)[C@@H]12 [BEVIRIMAT] | >111 | 290 nM | 32 | – | – | 9 nM | > 1000 nM |
